Reference: ChEMBL document CHEMBL4680221, “Discovery of pyrazole derivatives as cellular active inhibitors of histone lysine specific demethylase 5B (KDM5B/JARID1B)” (Eur J Med Chem, 2020)
Activity calls are given as the source filed them. The rule behind the calls is not given here.

Assays:
[1] = target: Lysine-specific demethylase 5A (Homo sapiens, UniProt P29375); assay: Inhibition of KDM5A (unknown origin) at 1 uM relative to control
[2] = test system: MKN-45; assay: Antimigratory activity in human MKN-45 cells measured after 24 hrs by transwell assay; format: functional, cell-based
[3] = target: T1, Lysine-specific demethylase 5B (Homo sapiens, UniProt Q9UGL1); assay: Inhibition of KDM5B in human MKN-45 cells assessed as increase in H3K4me2 accumulation at 0.5 to 20 uM measured after 5 days by Western blot analysis; format: cell-based; conditions: dose 0.5-20 µM, time 5.0 day
Outline: (§1)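 MKN45 cells were treated for 5 days and lysed in RIPA buffer. About 30 µg protein was run on 10% SDS-PAGE and transferred to 0.2 µm nitrocellulose, then blocked with 5% milk in PBS for 2 h. Blots were probed for histone methylation marks with histone 3 as loading control and detected by ECL.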

[4] = target: T1, Lysine-specific demethylase 5B; assay: Inhibition of KDM5B in human MKN-45 cells assessed as protein stabilization measured after 1 hr by cellular thermal shift assay; format: cell-based
Outline: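 MKN45 cells (5×10^5) were treated with compound or DMSO for 1 h, washed in PBS and resuspended in PBS with protease inhibitors. Cells were heated at 46 °C for 3 min, then freeze-thawed three times in liquid nitrogen. KDM5B in the supernatant was measured by western blot with GAPDH control. Repeated three times.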

[5] = test system: MKN-45; assay: Antiproliferative activity against human MKN-45 cells assessed as reduction in cell proliferation measured after 6 days by MTS assay; format: functional, cell-based; conditions: MKN-45, 144 h
Outline: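 MKN45 cells were seeded at 3×10^3 cells per well and treated for 4 or 6 days, as indicated. Proliferation was read by MTS assay and IC50 derived. Three independent experiments, mean ± SD.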

[6] = test system: MKN-45; assay: Inhibition of KDM4 in human MKN-45 cells assessed as increase in H3K9me3 accumulation at 0.5 to 20 uM measured after 5 days by Western blot analysis; format: cell-based; conditions: dose 0.5-20 µM, time 5.0 day; outline: as §1
[7] = target: T2, Lysine-specific demethylase 4A (Homo sapiens) (UniProt O75164); assay: Inhibition of KDM4A (unknown origin) at 0.01 uM relative to control
T2 sequence (whole entry): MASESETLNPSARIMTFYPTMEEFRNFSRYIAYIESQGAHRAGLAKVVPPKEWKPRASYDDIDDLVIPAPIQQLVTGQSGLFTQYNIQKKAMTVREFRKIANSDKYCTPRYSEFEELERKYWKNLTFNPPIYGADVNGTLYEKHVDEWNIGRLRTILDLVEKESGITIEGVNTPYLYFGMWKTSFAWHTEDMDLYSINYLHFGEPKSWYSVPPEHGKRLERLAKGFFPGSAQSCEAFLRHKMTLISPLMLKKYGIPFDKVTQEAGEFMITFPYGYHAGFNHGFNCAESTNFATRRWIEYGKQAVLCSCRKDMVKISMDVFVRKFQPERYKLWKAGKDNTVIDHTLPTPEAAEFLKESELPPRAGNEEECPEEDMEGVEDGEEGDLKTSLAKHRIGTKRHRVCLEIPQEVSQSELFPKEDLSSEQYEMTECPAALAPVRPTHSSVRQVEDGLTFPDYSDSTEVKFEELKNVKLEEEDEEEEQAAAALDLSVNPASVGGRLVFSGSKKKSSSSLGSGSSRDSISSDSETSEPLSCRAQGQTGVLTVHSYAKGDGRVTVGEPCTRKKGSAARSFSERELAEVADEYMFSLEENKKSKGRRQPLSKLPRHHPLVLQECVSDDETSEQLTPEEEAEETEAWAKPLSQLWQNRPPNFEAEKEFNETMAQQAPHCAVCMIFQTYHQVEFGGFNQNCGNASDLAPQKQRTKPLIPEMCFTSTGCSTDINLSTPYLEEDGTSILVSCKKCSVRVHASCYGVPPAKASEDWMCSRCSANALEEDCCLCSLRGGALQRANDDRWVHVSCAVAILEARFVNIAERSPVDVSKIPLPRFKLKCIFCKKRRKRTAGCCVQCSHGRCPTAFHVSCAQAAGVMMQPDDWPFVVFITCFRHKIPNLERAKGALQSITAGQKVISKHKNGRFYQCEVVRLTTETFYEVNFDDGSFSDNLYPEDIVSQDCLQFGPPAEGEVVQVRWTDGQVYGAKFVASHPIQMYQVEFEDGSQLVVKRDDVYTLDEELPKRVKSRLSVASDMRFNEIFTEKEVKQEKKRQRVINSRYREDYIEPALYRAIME

[8] = Cytotoxicity against human GES1 cells assessed as reduction in cell proliferation at 100 uM by MTS assay relative to control; format: cell-based; conditions: read-out: Activity
Outline: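 Normal human gastric epithelial GES-1 cells, seeded at 3×10^3 cells per well and exposed to 100 μM. Antiproliferation rate was read by MTS assay.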

[9] = target: T3, Lysine-specific demethylase 5C (Homo sapiens, UniProt P41229); assay: Inhibition of KDM5C (unknown origin) at 1 uM relative to control
[10] = target: T1, Lysine-specific demethylase 5B; assay: Inhibition of KDM5B in human MKN-45 cells assessed as increase in H3K4me3 accumulation at 0.5 to 20 uM measured after 5 days by Western blot analysis; format: cell-based; conditions: dose 0.5-20 µM, time 5.0 day; outline: as §1
[11] = target: T3, Lysine-specific demethylase 5C; assay: Inhibition of KDM5C (unknown origin)

T1 sequence (Q9UGL1 whole entry): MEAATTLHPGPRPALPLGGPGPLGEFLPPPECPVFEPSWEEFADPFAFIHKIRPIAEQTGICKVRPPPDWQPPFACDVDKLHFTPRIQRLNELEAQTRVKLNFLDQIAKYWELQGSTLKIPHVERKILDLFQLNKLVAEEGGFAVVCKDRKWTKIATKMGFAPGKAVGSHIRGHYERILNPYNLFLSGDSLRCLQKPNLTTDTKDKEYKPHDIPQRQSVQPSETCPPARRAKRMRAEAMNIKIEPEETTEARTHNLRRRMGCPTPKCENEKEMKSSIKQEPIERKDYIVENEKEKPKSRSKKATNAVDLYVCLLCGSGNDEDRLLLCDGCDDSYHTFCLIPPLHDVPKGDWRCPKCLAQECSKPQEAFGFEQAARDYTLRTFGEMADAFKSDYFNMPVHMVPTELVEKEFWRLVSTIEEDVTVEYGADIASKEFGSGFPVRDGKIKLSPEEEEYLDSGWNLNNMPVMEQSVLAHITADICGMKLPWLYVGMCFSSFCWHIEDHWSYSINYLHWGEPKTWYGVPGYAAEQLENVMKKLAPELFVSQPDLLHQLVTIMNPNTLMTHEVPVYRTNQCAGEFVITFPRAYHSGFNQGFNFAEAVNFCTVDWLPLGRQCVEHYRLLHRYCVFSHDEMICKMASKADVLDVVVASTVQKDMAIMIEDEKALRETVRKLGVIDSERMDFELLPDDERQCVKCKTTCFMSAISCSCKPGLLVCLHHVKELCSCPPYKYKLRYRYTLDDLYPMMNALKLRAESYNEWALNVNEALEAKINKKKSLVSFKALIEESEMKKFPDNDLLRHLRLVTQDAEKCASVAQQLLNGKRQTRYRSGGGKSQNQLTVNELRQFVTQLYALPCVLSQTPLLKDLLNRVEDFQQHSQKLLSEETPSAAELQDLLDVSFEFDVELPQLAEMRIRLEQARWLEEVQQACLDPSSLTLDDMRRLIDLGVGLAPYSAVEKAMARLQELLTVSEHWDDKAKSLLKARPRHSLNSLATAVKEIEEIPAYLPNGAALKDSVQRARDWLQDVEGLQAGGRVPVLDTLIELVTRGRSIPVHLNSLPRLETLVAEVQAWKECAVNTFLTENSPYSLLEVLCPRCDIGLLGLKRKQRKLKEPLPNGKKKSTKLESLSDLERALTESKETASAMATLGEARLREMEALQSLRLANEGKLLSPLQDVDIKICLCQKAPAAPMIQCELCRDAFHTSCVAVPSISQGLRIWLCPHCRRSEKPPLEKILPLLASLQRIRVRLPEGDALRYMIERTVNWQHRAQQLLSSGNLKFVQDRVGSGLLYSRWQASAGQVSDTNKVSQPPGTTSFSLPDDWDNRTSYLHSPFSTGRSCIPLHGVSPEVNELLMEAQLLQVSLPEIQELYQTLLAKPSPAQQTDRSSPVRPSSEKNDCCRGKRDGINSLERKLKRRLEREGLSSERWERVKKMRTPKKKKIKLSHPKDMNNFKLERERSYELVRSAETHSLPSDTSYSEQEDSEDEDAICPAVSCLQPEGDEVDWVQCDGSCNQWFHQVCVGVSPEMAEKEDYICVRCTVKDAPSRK
T3 sequence (P41229 whole entry): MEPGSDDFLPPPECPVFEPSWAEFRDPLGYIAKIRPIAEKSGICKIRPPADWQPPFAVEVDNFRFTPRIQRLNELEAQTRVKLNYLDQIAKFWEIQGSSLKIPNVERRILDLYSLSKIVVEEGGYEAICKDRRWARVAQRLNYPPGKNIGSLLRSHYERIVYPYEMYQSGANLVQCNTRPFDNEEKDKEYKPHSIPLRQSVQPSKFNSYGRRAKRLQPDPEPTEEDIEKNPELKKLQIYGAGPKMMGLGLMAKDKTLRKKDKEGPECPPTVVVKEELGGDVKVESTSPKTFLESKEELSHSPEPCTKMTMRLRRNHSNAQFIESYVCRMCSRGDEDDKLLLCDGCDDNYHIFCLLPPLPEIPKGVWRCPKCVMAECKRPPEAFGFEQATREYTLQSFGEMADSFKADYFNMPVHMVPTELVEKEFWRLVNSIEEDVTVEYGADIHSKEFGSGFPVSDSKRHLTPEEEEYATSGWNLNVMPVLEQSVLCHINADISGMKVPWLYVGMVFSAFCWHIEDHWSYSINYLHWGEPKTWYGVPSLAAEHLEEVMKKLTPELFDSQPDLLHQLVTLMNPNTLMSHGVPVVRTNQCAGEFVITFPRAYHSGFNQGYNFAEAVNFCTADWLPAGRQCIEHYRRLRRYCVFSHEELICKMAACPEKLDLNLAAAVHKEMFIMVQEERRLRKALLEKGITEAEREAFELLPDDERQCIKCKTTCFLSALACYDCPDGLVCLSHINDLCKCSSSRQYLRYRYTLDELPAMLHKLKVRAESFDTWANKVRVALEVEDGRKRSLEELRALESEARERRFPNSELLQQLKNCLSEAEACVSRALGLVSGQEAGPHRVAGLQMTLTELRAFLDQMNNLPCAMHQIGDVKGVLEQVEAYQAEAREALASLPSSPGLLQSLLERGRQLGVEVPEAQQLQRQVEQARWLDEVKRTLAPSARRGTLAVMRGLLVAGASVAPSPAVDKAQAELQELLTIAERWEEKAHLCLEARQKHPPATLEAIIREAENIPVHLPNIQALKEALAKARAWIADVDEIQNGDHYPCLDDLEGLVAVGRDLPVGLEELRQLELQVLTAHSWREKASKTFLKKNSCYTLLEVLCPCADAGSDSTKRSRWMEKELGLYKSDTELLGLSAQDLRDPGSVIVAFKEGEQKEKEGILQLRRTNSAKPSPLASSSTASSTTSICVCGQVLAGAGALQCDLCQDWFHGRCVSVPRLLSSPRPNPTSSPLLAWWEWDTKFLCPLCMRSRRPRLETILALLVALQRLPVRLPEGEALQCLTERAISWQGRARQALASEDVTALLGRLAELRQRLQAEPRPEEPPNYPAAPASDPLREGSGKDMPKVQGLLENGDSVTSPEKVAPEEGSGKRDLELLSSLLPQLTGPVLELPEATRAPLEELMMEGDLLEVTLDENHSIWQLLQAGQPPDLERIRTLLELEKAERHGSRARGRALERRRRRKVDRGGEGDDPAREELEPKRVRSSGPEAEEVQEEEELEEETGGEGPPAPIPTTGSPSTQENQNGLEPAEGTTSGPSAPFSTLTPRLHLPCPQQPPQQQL
Sequence of Lysine-specific demethylase 5A (P29375 whole entry): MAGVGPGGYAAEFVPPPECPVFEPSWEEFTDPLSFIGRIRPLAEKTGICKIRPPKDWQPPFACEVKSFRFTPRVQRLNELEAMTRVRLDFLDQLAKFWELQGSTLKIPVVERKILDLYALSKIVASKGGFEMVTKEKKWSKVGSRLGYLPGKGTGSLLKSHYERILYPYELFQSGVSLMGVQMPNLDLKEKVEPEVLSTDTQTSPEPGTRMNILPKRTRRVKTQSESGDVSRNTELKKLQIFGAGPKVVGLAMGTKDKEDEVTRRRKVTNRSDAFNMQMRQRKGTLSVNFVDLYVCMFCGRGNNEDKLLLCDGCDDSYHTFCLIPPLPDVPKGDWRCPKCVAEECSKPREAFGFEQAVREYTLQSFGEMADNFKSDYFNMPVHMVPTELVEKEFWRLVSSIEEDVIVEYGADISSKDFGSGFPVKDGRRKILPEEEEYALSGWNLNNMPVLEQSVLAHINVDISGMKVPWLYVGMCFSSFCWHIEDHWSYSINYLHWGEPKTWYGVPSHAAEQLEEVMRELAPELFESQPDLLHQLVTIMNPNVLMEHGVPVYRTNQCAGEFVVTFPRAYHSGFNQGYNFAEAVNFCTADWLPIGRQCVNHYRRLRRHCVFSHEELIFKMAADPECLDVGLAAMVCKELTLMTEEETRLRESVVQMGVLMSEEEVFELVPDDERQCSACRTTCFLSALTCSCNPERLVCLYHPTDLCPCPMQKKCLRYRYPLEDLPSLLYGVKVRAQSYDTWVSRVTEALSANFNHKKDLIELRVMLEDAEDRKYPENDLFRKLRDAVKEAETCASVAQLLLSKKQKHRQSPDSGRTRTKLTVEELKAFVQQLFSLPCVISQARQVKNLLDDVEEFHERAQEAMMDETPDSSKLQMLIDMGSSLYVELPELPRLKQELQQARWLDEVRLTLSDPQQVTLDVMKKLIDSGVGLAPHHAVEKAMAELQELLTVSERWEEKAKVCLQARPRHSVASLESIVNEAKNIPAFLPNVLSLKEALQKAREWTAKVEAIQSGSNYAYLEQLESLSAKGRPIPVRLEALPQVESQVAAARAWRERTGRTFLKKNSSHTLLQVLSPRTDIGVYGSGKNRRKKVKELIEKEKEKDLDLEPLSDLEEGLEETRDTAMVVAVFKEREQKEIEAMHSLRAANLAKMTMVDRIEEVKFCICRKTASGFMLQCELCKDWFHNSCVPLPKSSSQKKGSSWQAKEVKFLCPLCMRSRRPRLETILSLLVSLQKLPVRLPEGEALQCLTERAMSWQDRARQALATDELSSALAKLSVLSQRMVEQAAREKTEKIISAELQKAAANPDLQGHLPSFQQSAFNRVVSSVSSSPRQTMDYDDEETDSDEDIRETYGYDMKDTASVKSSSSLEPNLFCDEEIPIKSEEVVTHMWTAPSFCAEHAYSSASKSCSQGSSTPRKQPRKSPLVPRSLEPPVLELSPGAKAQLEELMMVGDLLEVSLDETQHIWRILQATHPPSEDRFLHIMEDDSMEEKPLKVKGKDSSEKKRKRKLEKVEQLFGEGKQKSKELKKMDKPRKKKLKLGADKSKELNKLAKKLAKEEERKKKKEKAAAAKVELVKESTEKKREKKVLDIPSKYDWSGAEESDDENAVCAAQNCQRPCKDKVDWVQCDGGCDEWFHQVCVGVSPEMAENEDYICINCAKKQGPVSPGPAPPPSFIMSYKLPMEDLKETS

inhibition [1]: 79.3% | inhibition [3]: Active | inhibition [4]: Dose-dependent effect | IC50 [5]: 20.6 µM | inhibition [7]: 5.12% | inhibition [9]: 80.2% | inhibition [10]: Active | IC50 [11]: 0.0248 µM
SMILES: COc1ccc(-n2cc(C(=O)NCC(C)(C)N3CCOCC3)c(-c3ccccc3)n2)cc1
Activity [2]: Dose-dependent effect | inhibition [6]: inactive | inhibition at 100 µM [8]: < 10%
